A selection: hits, their analogues and other compounds. The true share with any hit is near 3.9%.
tim23-1 inh = growth inhibitors of tim23-1 mutant yeast, primary screen, luminescence, uHTS; S. cerevisiae tim23-1 growth, BacTiter-Glo luminescence, 24 h; inhibition, % at 20 µM; 330,000 compounds, 1.3% hits; AID 463212, 2010;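 active means growth inhibition of the mutant yeast at or above 50%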;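 further: temperature-sensitive mutant grown at 25 °C; plate controls were DMSO-treated mutant yeast for no effect and medium wells lacking yeast for full effect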
UPR XBP1 act = activators of adaptive XBP1 UPR arm, primary screen, cell-based, CHO-XBP1 luciferase reporter, luminescence, uHTS. IRE1-XBP1 UPR activation; percent of tunicamycin response, DMSO as zero. activation, % at 20 µM. 330,000 compounds, 0.33% hits. AID 463104, 2010;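 active means versus positive control, 20 µM dose yields 30% or more activation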;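 further: 100% = tunicamycin at 10 µg/mL and 0% = DMSO only wells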
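Material: IRE1-XBP1 luciferase reporter CHO line / Quantity: one thousand reporter cells per well / Buffer or medium: F12 with 10% serum / Compound: 20 µM single concentration, DMSO 1% / Times: 6 h treatment, 37 °C / Detection: Steady-Glo luciferase glow luminescence, 10 min after reagent addition / Benchmarks: tunicamycin high, DMSO low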
UPR CHOP act = activators of apoptotic CHOP UPR arm, primary screen, cell-based, CHO-CHOP luciferase reporter, luminescence, uHTS. UPR activation; percent of tunicamycin response over DMSO baseline. activation, % at 10 µM. 330,000 compounds, 0.34% hits;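 active means at 10 µM dose, activation of 40% or more, normalized to positive control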;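 further: 100% = tunicamycin at 10 µg/mL and 0% = DMSO alone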
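Material: CHO-CHOP cells, stable luciferase reporter of PERK-eIF2a-CHOP signalling; quantity: 500 reporter cells seeded per well; buffer or medium: F12 medium containing 10% fetal bovine serum; compound: one dose, 10 µM in 0.5% DMSO; incubation: 6 h compound treatment, 37 °C; measured by: Steady-Glo luciferase luminescence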
TIM10 inh = growth inhibitors of isogenic TIM10 control yeast, primary screen, counter-screen for tim10-1 yeast inhibitor project, luminescence, uHTS. inhibition, % at 10 µM. S. cerevisiae TIM10 strain growth, BacTiter-Glo luminescence, 24 h. 330,000 compounds, 1.4% hits;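 active means inhibition of 40% or more at the single tested concentration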;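 further: wild-type TIM10 isogenic control strain grown at permissive 25 °C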
tim10-1 inh = growth inhibitors of tim10-1 mutant yeast, primary screen, luminescence, uHTS; S. cerevisiae tim10-1 ts strain growth, BacTiter-Glo, 24 h; inhibition, % at 20 µM; 330,000 compounds, 2.2% hits;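 active means inhibition of at least 40%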;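 further: mutant grown at 25 °C; 0% = DMSO wells with yeast and 100% = wells holding no yeast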
tim10 confirm = growth inhibitors of wild-type TIM10 yeast, confirmation, counter-screen for tim10-1 synthetic lethality project, single concentration, luminescence, S. cerevisiae; shares compounds with TIM10 inh; S. cerevisiae tim10 strain growth, BacTiter-Glo luminescence, 24 h; inhibition, % at 10 µM; 4,600 compounds, 63% hits;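 active means inhibition of yeast growth at or above a set limit in either of two replicates at 10 µM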;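 further: this counterscreen used the strain with wild-type TIM10; 0% = yeast with DMSO and 100% = medium wells lacking yeast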
tim23-1 confirm = tim23-1 mutant yeast growth inhibitors, confirmation, luminescence, single concentration; shares compounds with tim23-1 inh; S. cerevisiae tim23-1 growth, BacTiter-Glo luminescence, 24 h; inhibition, % at 20 µM; 4,400 compounds, 83% hits; AID 463218, 2010;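 active means inhibition above about 39% in either of two replicate wells at 20 µM, limit read from the data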;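 further: temperature-sensitive tim23-1 mutant grown at 25 °C; 0% = DMSO wells with yeast and 100% = medium wells without yeast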
* hit, by the source's call; . = not tested or not shown.

SMILES | tim23-1 inh | UPR XBP1 act | UPR CHOP act | TIM10 inh | tim10-1 inh | tim10 confirm | tim23-1 confirm
CCCNC(=O)c1ccc(-c2nc3ccccc3s2)s1 | 56* | -10 | -6 | 55* | 3 | 33* | 77*
CCOC(=O)C1CCN(S(=O)(=O)c2ccc3c(c2)CCN3C(=O)C2CCC2)CC1 | 51* | -4 | -1 | 62* | 1 | 20 | 66*
CC(OC(=O)/C=C/c1ccc2ccccc2n1)C(=O)N(C)c1ccccc1 (centres undefined) | 52* | 0 | 6 | 43* | 35 | 42* | 53*
N/C(=N\OC(=O)Cc1ccccc1[N+](=O)[O-])c1cccc(Br)c1 | 59* | 0 | 5 | 51* | 38 | 59* | 67*
CCn1nc(C)cc1-c1nnc(SCC(=O)Nc2ccccc2)n1CCCOC | -13 | 4 | 2 | -2 | 3 | . | .
CCCc1cc(C(=O)Cc2ccc(F)cc2)c(O)cc1O | 37 | 1 | -1 | 26 | 29 | . | .
NC(=O)N(N)c1nc(N2CCCC2)nc(N2CCCC2)n1 | 12 | -3 | 3 | 0 | 4 | . | .
C[C@]12CC[C@H](O)CC1=CCC1C2CC[C@@]2(C)C1CC[C@@H]2NC(=O)[C@@H](N)Cc1ccccc1 (some centres undefined) | 58* | -2 | 3 | 55* | 34 | 60* | 55*
N#Cc1c(F)cccc1N1CCN(Cc2ccc3c(c2)OCO3)CC1 | 22 | 0 | 1 | 16 | 24 | . | .
CCOc1ccc(CCNC(=O)CN2C(=O)CCSc3ccccc32)cc1 | 33 | -1 | 1 | 23 | 15 | . | .
O=Nc1ccc(NOC(=O)c2ccccc2Br)cc1 | 57* | -5 | 4 | 61* | 20 | 60* | 73*
N/C(Cc1ccc(Cl)cc1Cl)=N\OC(=O)c1ccc(Br)o1 | 80* | -1 | 0 | 86* | 7 | 86* | 48*
O=C(NNS(=O)(=O)c1ccccc1F)c1ccccc1-n1cccc1 | 16 | -2 | -2 | 4 | 13 | . | .
CCOC(=O)CSc1c(-c2cccs2)[nH]c2ccccc12 | 55* | -1 | 0 | 49* | 31 | -17 | 52*
COc1ccc(-c2n[nH]c(C)c2-c2cnn(-c3ccccc3)c2)c(O)c1C | 51* | 1 | 2 | 48* | 39 | 45* | 59*
CCCCCC(=O)N(O)C1CC(=O)N(c2ccccc2)C1=O (centres undefined) | 19 | 0 | 0 | 18 | 26 | . | .
CC(=O)Nc1ccc(NC(=O)c2ccccc2-n2cnnn2)cc1 | 4 | 2 | 2 | 2 | 2 | . | .
CCOc1ccc(N2C(=O)CC(Sc3nc4ccc(OCC)cc4s3)C2=O)cc1 (centres undefined) | -20 | -14 | 17 | -7 | -5 | . | .
N/C(=N\OC(=O)c1cc(Br)ccc1Cl)c1ccccn1 | 62* | -1 | 4 | 45* | 27 | 65* | 45*
COc1ccccc1N1CC(C)(C)C(=O)N(C(=O)c2ccc(Cl)cc2)C1=S | 51* | 10 | 7 | 45* | 24 | 54* | 52*
COc1ccccc1C1CCN(c2cc(O)ccc2[N+](=O)[O-])CC1 | 60* | 2 | 10 | 48* | 36 | 43* | 60*
O=C(CSc1nnc(C2CC2)n1-c1ccccc1)N1CCNC1=O | 9 | -2 | 2 | 1 | 0 | . | .
COc1ccc(C(=O)NC(=S)N(C)C2CCCCC2)cc1Br | 55* | -1 | 3 | 42* | 38 | 13 | 49*
O=C(N/N=C/c1cc(Br)cc(Br)c1O)c1ccncc1 | 65* | -1 | -1 | 45* | 28 | 51* | 65*
